Among the data in ChEMBL document CHEMBL2346574, “Evaluation of (Z)-2-((1-benzyl-1H-indol-3-yl)methylene)-quinuclidin-3-one analogues as novel, high affinity ligands for CB1 and CB2 cannabinoid receptors” (Bioorg Med Chem Lett, 2013) are Ki and Ratio Ki values, retold here.

The Ki is the equilibrium dissociation constant of an inhibitor or competing ligand from its target.

SMILES strings stand for the structures.

One assay has as its target Cannabinoid receptor 2 (Homo sapiens, UniProt P34972). Briefly: Displacement of [3H]CP 55940 from human CB2 receptor expressed in CHO cells after 90 mins by liquid scintillation counting. Type of assay: cell-based. The method in brief: (§1)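 Competition binding with 0.2 nM [3H]CP-55,940 and 5 mM MgCl2, in triplicate per concentration, using 50 mM Tris with 0.05% BSA and 0.1% ethanol/0.1% DMSO. CB1 used mouse whole-brain membranes and CB2 used CHO-hCB2 membranes. […] GF/B filtration, ice-cold washes, scintillation counting. Specific binding taken as percent of no-competitor.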
Background: Displacement assays read how much labelled ligand stays bound in the presence of the test substance.

A further assay concerns the target Cannabinoid receptor 1 (Mus musculus, UniProt P47746). Briefly: Displacement of [3H]CP 55940 from CB1 receptor in mouse whole brain membrane homogenates after 90 mins by liquid scintillation counting. It counts as cell membranes. The method in brief:
as §1

Assay [1] is described as follows: Selectivity ratio of Ki for CB1 receptor in mouse whole brain membrane homogenates to Ki for human CB2 receptor. It counts as cell membranes.

Sequence of Cannabinoid receptor 1 (P47746 whole entry): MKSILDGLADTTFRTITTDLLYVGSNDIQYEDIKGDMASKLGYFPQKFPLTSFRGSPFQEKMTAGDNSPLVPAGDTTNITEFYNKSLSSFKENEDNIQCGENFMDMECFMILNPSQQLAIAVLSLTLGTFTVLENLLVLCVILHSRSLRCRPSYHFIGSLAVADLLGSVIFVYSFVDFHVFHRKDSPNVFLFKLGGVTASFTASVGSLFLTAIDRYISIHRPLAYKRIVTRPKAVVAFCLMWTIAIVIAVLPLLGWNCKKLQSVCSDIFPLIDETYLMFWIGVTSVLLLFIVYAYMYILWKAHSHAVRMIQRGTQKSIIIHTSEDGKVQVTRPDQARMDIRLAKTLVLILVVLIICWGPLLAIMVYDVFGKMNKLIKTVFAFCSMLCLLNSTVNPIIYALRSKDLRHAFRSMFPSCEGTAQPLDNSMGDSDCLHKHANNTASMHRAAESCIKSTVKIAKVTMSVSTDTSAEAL
Sequence of Cannabinoid receptor 2 (P34972 whole entry): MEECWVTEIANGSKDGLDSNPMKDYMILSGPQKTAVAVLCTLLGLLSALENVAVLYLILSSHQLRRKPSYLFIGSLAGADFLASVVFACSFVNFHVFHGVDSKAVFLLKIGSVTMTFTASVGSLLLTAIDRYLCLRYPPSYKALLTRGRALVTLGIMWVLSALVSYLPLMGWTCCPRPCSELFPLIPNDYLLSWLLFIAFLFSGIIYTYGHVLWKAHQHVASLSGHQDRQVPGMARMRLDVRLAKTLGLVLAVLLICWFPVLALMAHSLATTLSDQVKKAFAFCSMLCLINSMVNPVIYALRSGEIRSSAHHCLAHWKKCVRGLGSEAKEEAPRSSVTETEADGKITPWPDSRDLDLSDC

Take `O=C1/C(=C/c2cn(Cc3ccc(F)cc3)c3ccccc23)N2CCC1CC2`: the inhibition constant (Ki) was found to be 1.33 nM on Cannabinoid receptor 2 and 9.23 nM at Cannabinoid receptor 1.

With `O/N=C1/C(=C/c2cn(Cc3ccccc3)c3ccccc23)N2CCC1CC2`, the inhibition constant (Ki) at Cannabinoid receptor 2 amounted to 68.6 nM; at Cannabinoid receptor 1 it was 357 nM.

As to `OC1/C(=C/c2cn(Cc3ccccc3)c3ccccc23)N2CCC1CC2` (racemic), the inhibition constant (Ki) amounted to 55.3 nM at Cannabinoid receptor 2 and 540 nM on Cannabinoid receptor 1.

Take `O=C1/C(=C/c2cn(Cc3ccccc3)c3ccccc23)N2CCC1CC2`: the Ki at Cannabinoid receptor 2 worked out at 11.7 nM; on Cannabinoid receptor 1, 135 nM.

Turning to `COC(=O)c1ccc(Cn2cc(/C=C3/C(=O)C4CCN3CC4)c3ccccc32)cc1`, the Ki at Cannabinoid receptor 2 is 588 nM; at Cannabinoid receptor 1, 953 nM.

In the case of `OC1/C(=C/c2cn(Cc3ccc(Cl)cc3)c3ccccc23)N2CCC1CC2` (racemic), the affinity on Cannabinoid receptor 1, expressed as Ki, was 85.3 nM.

`O/N=C1/C(=C/c2cn(Cc3ccc(Cl)cc3)c3ccccc23)N2CCC1CC2`: affinity at Cannabinoid receptor 1 was put at a Ki of 95.7 nM.

As to `N#Cc1ccc(Cn2cc(/C=C3/C(=O)C4CCN3CC4)c3ccccc32)cc1`, the values for the Ki on Cannabinoid receptor 2 and at Cannabinoid receptor 1 were 114 nM and 55.3 nM, respectively.

As for `COC(=O)c1ccc2c(/C=C3/C(=O)C4CCN3CC4)cn(Cc3ccccc3)c2c1`, the Ratio Ki in assay [1] was 34. Also, the inhibitory constant (Ki) on Cannabinoid receptor 2 came out at 2.5 nM; on Cannabinoid receptor 1 it was 85.7 nM.

Consider `O=C1/C(=C/c2cn(Cc3ccccc3Br)c3ccccc23)N2CCC1CC2`, for which the inhibition constant Ki amounted to 333 nM at Cannabinoid receptor 2 and 629 nM at Cannabinoid receptor 1.

As for `O=C1/C(=C/c2cn(Cc3ccc(Cl)cc3)c3ccccc23)N2CCC1CC2`, the figures for the inhibitory constant (Ki) at Cannabinoid receptor 2 and at Cannabinoid receptor 1 were 20.3 nM and 31.7 nM, respectively.
